According to ChEMBL document CHEMBL4477265, “Design and synthesis of cis-restricted benzimidazole and benzothiazole mimics of combretastatin A-4 as antimitotic agents with apoptosis inducing ability” (Bioorg Med Chem Lett, 2016):
Active and inactive are the calls of the source. The calls are words filed in the database; no cut-off is given here.

Assays:
[1] = test system: HepG2; experiment: Antiproliferative activity against human HepG2 cells after 48 hrs by sulforhodamine B assay; assay type: functional; details: HepG2, 48 h
[2] = test system: DU-145; experiment: Antiproliferative activity against human DU145 cells after 48 hrs by sulforhodamine B assay; assay type: functional; details: DU-145, 48 h
[3] = test system: A549; experiment: Antiproliferative activity against human A549 cells after 48 hrs by sulforhodamine B assay; assay type: functional; details: A549, 48 h
[4] = test system: HeLa; experiment: Antiproliferative activity against human HeLa cells after 48 hrs by sulforhodamine B assay; assay type: functional
[5] = target: Tubulin (Sus scrofa, UniProt P02554+P02550); experiment: Inhibition of porcine brain tubulin polymerization measured at 1 min interval for 1 hr by fluorescence plate reader assay
[6] = test system: HeLa; experiment: Cell cycle arrest in human HeLa cells assessed as accumulation at G2/M phase after 48 hrs by propidium iodide staining based flow cytometry; assay type: functional
[7] = test system: HeLa; experiment: Cell cycle arrest in human HeLa cells assessed as accumulation at G0 phase at 60 nM after 48 hrs by propidium iodide staining based flow cytometry (reference value: 5.64%); assay type: functional
[8] = target: Tubulin (Homo sapiens) (UniProt P68371+Q9H4B7+P0DPH7+P68366+Q13509+Q71U36+P04350+Q3ZCM7+P07437+P68363+Q9BQE3+Q6PEY2+Q13885+Q9BVA1+Q9BUF5); experiment: Inhibition of tubulin polymerization in human HeLa cells assessed as induction of microtubule disruption at 60 nM after 48 hrs by confocal microscopic analysis; assay type: cell-based
In short: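 HeLa cells grown on sterile cover slips, exposed 48 h at 60 nM, immunostained with α-tubulin antibody; microtubule network organization examined by confocal imaging.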

[9] = test system: HeLa; experiment: Cell cycle arrest in human HeLa cells assessed as accumulation at G2/M phase at 60 nM after 48 hrs by propidium iodide staining based flow cytometry (reference value: 17.56%); assay type: functional
[10] = test system: HeLa; experiment: Cell cycle arrest in human HeLa cells assessed as accumulation at G1 phase at 40 nM after 48 hrs by propidium iodide staining based flow cytometry (reference value: 73.28%); assay type: functional
[11] = test system: HeLa; experiment: Induction of apoptosis in human HeLa cells assessed as caspase-9 activation using AFC-labeled substrate at 40 to 60 nM after 24 to 48 hrs by fluorescence plate reader assay relative to combretastatin A-4
[12] = test system: HeLa; experiment: Induction of inner mitochondrial membrane potential depolarization in isolated mitochondria from human HeLa cells at 40 to 60 nM after 48 hrs by JC-1 staining based fluorescence plate reader assay; assay type: functional
In short: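 Mitochondria isolated and incubated with JC-1 dye alongside treatment at 40 and 60 nM; red/green fluorescence emission ratio recorded as the index of inner membrane potential, with untreated mitochondria as control.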

[13] = test system: HeLa; experiment: Cell cycle arrest in human HeLa cells assessed as accumulation at G1 phase at 60 nM after 48 hrs by propidium iodide staining based flow cytometry (reference value: 73.28%); assay type: functional
[14] = test system: HeLa; experiment: Cell cycle arrest in human HeLa cells assessed as accumulation at S phase at 40 nM after 48 hrs by propidium iodide staining based flow cytometry (reference value: 3.52%); assay type: functional
[15] = test system: HeLa; experiment: Induction of apoptosis in human HeLa cells assessed as caspase-3 activation using AFC-labeled caspase-3 substrate at 40 to 60 nM after 24 to 48 hrs by fluorescence plate reader assay relative to combretastatin A-4; assay type: functional
In short: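 HeLa cells exposed at 40 and 60 nM; caspase-3 and caspase-9 activity measured fluorimetrically with conjugated caspase substrates at two time points.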

[16] = test system: HeLa; experiment: Cell cycle arrest in human HeLa cells assessed as accumulation at G0 phase at 40 nM after 48 hrs by propidium iodide staining based flow cytometry (reference value: 5.64%); assay type: functional
[17] = test system: HeLa; experiment: Cell cycle arrest in human HeLa cells assessed as accumulation at S phase at 60 nM after 48 hrs by propidium iodide staining based flow cytometry (reference value: 3.52%); assay type: functional
[18] = test system: HeLa; experiment: Cell cycle arrest in human HeLa cells assessed as accumulation at G2/M phase at 40 nM after 48 hrs by propidium iodide staining based flow cytometry (reference value: 17.56%); assay type: functional
[19] = target: Tubulin (Sus scrofa) (UniProt P02554+P02550); experiment: Inhibition of porcine brain tubulin polymerization at 3 uM measured at 1 min interval for 1 hr by fluorescence plate reader assay relative to control
Chain of Tubulin (Sus scrofa) (P02550 whole entry, looked up): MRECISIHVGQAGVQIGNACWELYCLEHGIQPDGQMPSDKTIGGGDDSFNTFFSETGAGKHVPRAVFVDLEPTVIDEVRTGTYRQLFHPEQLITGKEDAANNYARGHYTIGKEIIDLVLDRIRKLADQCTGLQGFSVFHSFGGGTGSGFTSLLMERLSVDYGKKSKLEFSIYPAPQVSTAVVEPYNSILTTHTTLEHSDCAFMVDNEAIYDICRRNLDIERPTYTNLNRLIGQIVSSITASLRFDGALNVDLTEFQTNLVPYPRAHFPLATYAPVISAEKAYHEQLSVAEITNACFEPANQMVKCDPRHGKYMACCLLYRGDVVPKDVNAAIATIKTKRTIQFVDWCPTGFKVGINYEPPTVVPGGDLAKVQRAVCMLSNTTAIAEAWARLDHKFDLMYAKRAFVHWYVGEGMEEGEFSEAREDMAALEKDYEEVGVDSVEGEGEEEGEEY
Chain of Tubulin (Sus scrofa) (P02554 whole entry, looked up): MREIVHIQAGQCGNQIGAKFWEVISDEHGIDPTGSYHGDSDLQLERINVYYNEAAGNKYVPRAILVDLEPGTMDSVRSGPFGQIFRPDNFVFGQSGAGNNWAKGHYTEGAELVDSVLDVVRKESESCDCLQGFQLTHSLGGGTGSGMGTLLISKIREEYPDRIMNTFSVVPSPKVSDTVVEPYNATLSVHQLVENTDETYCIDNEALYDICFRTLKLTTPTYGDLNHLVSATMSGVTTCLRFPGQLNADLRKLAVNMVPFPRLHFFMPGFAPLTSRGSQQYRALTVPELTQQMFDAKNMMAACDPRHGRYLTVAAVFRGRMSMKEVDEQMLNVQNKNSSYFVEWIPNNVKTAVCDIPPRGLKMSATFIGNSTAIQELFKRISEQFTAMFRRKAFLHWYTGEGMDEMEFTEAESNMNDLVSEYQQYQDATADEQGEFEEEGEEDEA
In short: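 Tubulin polymerization followed by fluorescence (excitation 360 nm, emission 420 nm) over 1 h at 37 °C, test agents at 3 μM; inhibition expressed as percentage of polymerization versus untreated control.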

Row | SMILES | GI50 [1] [µM] | GI50 [2] [µM] | GI50 [3] [µM] | GI50 [4] [µM] | further results
1 | COc1cc(-c2ncccc2-c2nc3ccccc3[nH]2)cc(OC)c1OC | 3.5 | 14.6 | 4.5 | 2.6 | –
2 | COc1ccc2nc(-c3cccnc3-c3cc(OC)c(OC)c(OC)c3)sc2c1 | 0.26 | 0.18 | 0.13 | 0.06 | IC50 [5]: 2.01 µM; Activity [6]: Dose-dependent effect; Activity [7]: 25.35%; inhibition [8]: Active; Activity [9]: 40.8%; Activity [10]: 51.22%; fold change (FC) [11]: 2; Activity [12]: Active; Activity [13]: 19.54%; Activity [14]: 11.86%; fold change (FC) [15]: 2; Activity [16]: 13.27%; Activity [17]: 14.3%; Activity [18]: 23.65%; inhibition [19]: 60.1%
3 | COc1cc2nc(-c3cccnc3-c3cc(OC)c(OC)c(OC)c3)[nH]c2cc1OC | 1.5 | 0.6 | 2.5 | 1.7 | –
4 | COc1cc2nc(-c3cccnc3-c3cc(OC)c(OC)c(OC)c3)sc2cc1OC | 0.5 | 0.6 | 0.5 | 1.6 | –
5 | COc1ccc(-c2ncccc2-c2nc3cc(OC)c(OC)cc3[nH]2)cc1 | 42.5 | – | 19.5 | 21.4 | –
6 | COc1ccc2nc(-c3cccnc3-c3cc(C(F)(F)F)ccc3Cl)sc2c1 | 0.079 | 0.052 | 0.091 | 0.04 | IC50 [5]: 1.91 µM; Activity [6]: Dose-dependent effect; Activity [7]: 20.47%; inhibition [8]: Active; Activity [9]: 54.05%; Activity [10]: 43%; fold change (FC) [11]: 2; Activity [12]: Active; Activity [13]: 15.19%; Activity [14]: 24.62%; fold change (FC) [15]: 2; Activity [16]: 8.13%; Activity [17]: 10.3%; Activity [18]: 24.26%; inhibition [19]: 68.3%
7 | COc1ccc(-c2ncccc2-c2nc3cc(OC)c(OC)cc3[nH]2)cc1OC | 1.9 | 4.19 | 7.9 | 7.7 | –
8 | COc1ccc(-c2ncccc2-c2nc3cc(OC)c(OC)cc3s2)cc1 | 30.9 | – | 59.1 | 11.3 | –
9 | COc1ccc2nc(-c3cccnc3-c3cc(OC)c(OC)c(OC)c3)[nH]c2c1 | 0.84 | 0.29 | 1.5 | 5 | –
10 | COc1cc(-c2ncccc2-c2nc3ccccc3s2)cc(OC)c1OC | 3.5 | 4.1 | 3.2 | 4.8 | –
11 | COc1ccc(-c2ncccc2-c2nc3ccc(OC)cc3s2)cc1 | – | – | 13.3 | 8.1 | –
12 | COc1ccc(-c2ncccc2-c2nc3cc(OC)c(OC)cc3s2)cc1OC | 1.2 | 5.91 | 7.58 | 13.5 | –
13 | COc1ccc2nc(-c3cccnc3-c3ccc(OC)c(OC)c3)sc2c1 | 2.2 | 6.8 | 1.7 | 6.2 | –
14 | COc1ccc(-c2ncccc2-c2nc3ccccc3s2)cc1OC | 0.7 | 3.6 | 0.2 | 1.8 | –
15 | COc1ccc(/C=C\c2cc(OC)c(OC)c(OC)c2)cc1O [COMBRETASTATIN A4] | 0.08 | 0.07 | 0.06 | 0.06 | Activity [7]: 24.78%; Activity [9]: 41.48%; Activity [10]: 17.92%; Activity [12]: Active; Activity [13]: 17.29%; Activity [14]: 17.34%; Activity [16]: 25.87%; Activity [17]: 16.44%; Activity [18]: 38.87%
16 | COc1ccc(S(=O)(=O)Nc2cccnc2Nc2ccc(O)cc2)cc1 [ABT-751] | 2.8 | 1.2 | 1.8 | 4.8 | –

Second part, led by results:

Row | GI50 [1] [µM] | GI50 [2] [µM] | GI50 [3] [µM] | GI50 [4] [µM] | SMILES | further results
17 | 12.4 | 5.8 | – | – | COc1ccc(-c2ncccc2-c2nc3ccccc3[nH]2)cc1OC | –
18 | 1.2 | – | 1.5 | 5.8 | FC(F)(F)c1ccc(Cl)c(-c2ncccc2-c2nc3ccc(Cl)cc3s2)c1 | –
19 | – | – | 18.4 | 15.8 | FC(F)(F)c1ccc(-c2ncccc2-c2nc3ccc(Cl)cc3[nH]2)cc1 | –
20 | – | 19.6 | – | – | COc1ccc(-c2ncccc2-c2nc3ccc(OC)cc3[nH]2)cc1 | –
21 | 15 | 5.49 | 7.41 | 4.89 | FC(F)(F)c1ccc(Cl)c(-c2ncccc2-c2nc3ccccc3s2)c1 | –
22 | – | 34.7 | – | – | COc1ccc(-c2ncccc2-c2nc3ccc(Cl)cc3[nH]2)cc1 | –
23 | 32.5 | – | 19.5 | 20.4 | FC(F)(F)c1ccc(-c2ncccc2-c2nc3ccc(Cl)cc3s2)cc1 | –
24 | – | – | 17 | 15.7 | COc1ccc2nc(-c3cccnc3-c3ccc(C(F)(F)F)cc3)sc2c1 | –
25 | 3.9 | 0.19 | 7.9 | 7.7 | COc1ccc(-c2ncccc2-c2nc3ccc(Cl)cc3s2)cc1 | –
26 | 0.76 | 0.21 | 0.75 | 0.15 | COc1ccc2nc(-c3cccnc3-c3cc(C(F)(F)F)ccc3Cl)[nH]c2c1 | –
27 | 44.8 | 12 | 27.6 | 16.6 | COc1ccc2nc(-c3cccnc3-c3ccc(OC)c(OC)c3)[nH]c2c1 | –
28 | – | 32.1 | 38.2 | – | COc1ccc2nc(-c3cccnc3-c3ccc(C(F)(F)F)cc3)[nH]c2c1 | –
